These results are taken from ChEMBL document CHEMBL1130174, “Pyrrolidine-3-carboxylic acids as endothelin antagonists. 2. Sulfonamide-based ETA/ETB mixed antagonists” (J Med Chem, 1997).

The nature of series [1]: Ratio of endothelin A receptor and endothelin B receptor.
The target of series [2] is T1, Endothelin-1 receptor (Homo sapiens, UniProt P25101).
T1 sequence (P25101 whole entry): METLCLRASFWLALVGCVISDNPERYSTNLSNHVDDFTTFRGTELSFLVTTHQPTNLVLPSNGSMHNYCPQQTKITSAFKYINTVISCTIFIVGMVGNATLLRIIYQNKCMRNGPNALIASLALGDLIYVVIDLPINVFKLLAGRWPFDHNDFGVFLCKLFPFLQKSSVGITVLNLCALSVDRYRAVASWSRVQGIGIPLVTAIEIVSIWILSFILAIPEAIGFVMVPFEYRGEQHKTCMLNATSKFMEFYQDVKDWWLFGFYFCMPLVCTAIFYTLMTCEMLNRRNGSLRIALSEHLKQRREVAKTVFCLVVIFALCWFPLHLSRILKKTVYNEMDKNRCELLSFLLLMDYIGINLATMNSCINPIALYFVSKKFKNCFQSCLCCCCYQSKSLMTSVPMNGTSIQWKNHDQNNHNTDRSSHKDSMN
The series is described as follows: Ability to displace endothelin ([125I]ET1) from human Endothelin A receptor. The essentials: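 Membranes from CHO cells stably transfected with human ETA, prepared at 4 °C and stored at -80 °C. Buffer: 20 mM Tris pH 7.4, 100 mM NaCl, 10 mM MgCl2, 0.2% BSA, protease inhibitors. Bound ligand separated by glass-fibre filtration. Nonspecific binding with 1 µM unlabeled ET-1. IC50 is the mean of at least two determinations.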

The target of series [3] is T2, Endothelin receptor type B (Homo sapiens, UniProt P24530).
T2 sequence (P24530 whole entry): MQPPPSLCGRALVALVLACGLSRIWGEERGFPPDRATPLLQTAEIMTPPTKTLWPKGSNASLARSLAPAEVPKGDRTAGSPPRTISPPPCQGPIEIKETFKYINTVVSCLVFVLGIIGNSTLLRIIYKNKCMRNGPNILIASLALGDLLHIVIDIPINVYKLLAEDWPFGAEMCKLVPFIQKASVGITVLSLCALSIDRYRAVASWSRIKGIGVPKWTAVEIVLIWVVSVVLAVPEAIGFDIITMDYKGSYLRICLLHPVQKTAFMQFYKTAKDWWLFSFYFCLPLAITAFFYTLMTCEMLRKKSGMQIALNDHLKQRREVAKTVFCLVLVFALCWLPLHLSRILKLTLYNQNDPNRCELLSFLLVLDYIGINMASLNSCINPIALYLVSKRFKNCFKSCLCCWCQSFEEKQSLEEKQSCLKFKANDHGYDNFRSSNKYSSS
As to the kind of experiment: Ability to displace endothelin ([125I]ET1) from human Endothelin B receptor.

A short description of series [4]: Half-life is obtained after intravenous dosing of rats. The series is classed as ADME, organism-based. As to conditions: rat, in vivo.
The nature of series [5]: Oral bioavailability in rat. The series is classed as ADME, organism-based. As to conditions: in vivo.
Series [6] addresses T2, Endothelin receptor type B. The series is described as follows: Binding assay performed using human Endothelin B receptor (hETB) expressed in chinese hamster ovary cells(CHO). The series is classed as cell-based.
Another series has as its system Rattus norvegicus. As to the kind of experiment: (§1) Total drug exposure is determined after oral dosing in rats. Details: concentration or dose not given beside the values. As to conditions: in vivo. It counts as ADME, organism-based.
The target of series [7] is T3, Endothelin receptor type B (Sus scrofa, UniProt P35463).
T3 sequence (P35463 whole entry): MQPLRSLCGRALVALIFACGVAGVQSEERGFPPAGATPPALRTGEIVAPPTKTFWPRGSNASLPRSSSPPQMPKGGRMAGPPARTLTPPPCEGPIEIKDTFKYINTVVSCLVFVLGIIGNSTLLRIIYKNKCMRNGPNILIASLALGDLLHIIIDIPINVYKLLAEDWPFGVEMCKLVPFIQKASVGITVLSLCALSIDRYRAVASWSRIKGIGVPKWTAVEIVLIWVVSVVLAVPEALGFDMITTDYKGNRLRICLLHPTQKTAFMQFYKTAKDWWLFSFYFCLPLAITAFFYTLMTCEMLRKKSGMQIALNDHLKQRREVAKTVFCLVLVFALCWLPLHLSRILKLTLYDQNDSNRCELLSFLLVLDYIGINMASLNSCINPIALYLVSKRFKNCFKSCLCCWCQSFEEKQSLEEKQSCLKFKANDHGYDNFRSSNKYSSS
As to the kind of experiment: Ability to displace endothelin ([125I]ET-3) from endothelin B receptor derived from cerebellar tissue of porcine.

Series [8] has as its target T2, Endothelin receptor type B. The series is described as follows: Ability to block the ET-1-induced hydrolysis of inositol phosphate in Endothelin B receptor of chinese hamster ovary(CHO) cells. The series is classed as functional.
The target in series [9] is T4, Endothelin-1 receptor (Rattus norvegicus, UniProt P26684).
T4 sequence (P26684 whole entry): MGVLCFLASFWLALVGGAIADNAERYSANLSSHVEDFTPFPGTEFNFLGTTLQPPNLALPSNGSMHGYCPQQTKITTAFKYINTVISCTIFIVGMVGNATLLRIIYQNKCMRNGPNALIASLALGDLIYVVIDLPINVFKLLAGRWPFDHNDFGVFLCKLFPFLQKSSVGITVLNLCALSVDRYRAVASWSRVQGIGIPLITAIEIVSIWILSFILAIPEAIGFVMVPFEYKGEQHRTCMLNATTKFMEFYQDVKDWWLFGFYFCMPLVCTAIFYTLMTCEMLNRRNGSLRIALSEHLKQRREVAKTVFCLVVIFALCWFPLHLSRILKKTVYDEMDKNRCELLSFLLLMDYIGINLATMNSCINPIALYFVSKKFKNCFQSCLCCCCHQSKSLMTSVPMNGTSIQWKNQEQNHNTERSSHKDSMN
As to the kind of experiment: Ability to displace endothelin ([125I]ET1) from endothelin A receptor derived from MMQ cells of rodent. The series is classed as cell-based, Rodentia sp.

The nature of series [10]: Maximum drug concentration is determined after oral dosing in rats. It counts as ADME, organism-based. Details: route oral. As to conditions: rat, in vivo.
Series [11] addresses T1, Endothelin-1 receptor. The series is described as follows: Binding assay performed using human Endothelin A receptor (hETA) expressed in chinese hamster ovary cells(CHO). It counts as cell-based.
The nature of series [12]: Half-life is obtained after oral dosing of rats. The series is classed as ADME, organism-based. Conditions: rat, in vivo.
Series [13] in a line: as §1. The series is classed as ADME, organism-based. Conditions: rat, in vivo. Details: concentration or dose not given beside the values.

Square brackets hold non-standard residues; d marks the D form. Peptide text beside a SMILES is read from it. * marks the point of attachment. Piperazinyl(4-Ph) = c1ccc(N2CCN(*)CC2)cc1; dGly(2-thienyl) = N[C@@H](C(=O)O)c1cccs1

In general, IC50 refers to the concentration needed to halve the response being measured. Broadly, the half-life is the time in which the quantity being followed falls by half. A word on the bioavailability: it is the share of a dose that reaches the circulation, judged against a reference dose that is usually intravenous. On to `CCCc1cc(C(=O)O)ccc1OC(C(=O)NS(=O)(=O)c1ccc(C(C)C)cc1)c1ccc2c(c1)OCO2` [L-754142], for which the Ratio in series [1] stood at 17. Moreover, the IC50 amounted to 0.26 nM on Endothelin-1 receptor [2] and 4.4 nM in series [3]. The molecule also gave a half-life in series [4] of 2 h. Also, the bioavailability in series [5] is 60%.
As a reminder, the AUC is the area under the concentration-time curve, a measure of exposure. As a reminder, the Cmax is the peak of the concentration-time curve. For `CCCN(CCN1C[C@H](c2ccc3c(c2)OCO3)[C@@H](C(=O)O)[C@@H]1c1ccc(OC)c(F)c1)S(=O)(=O)CCCCl` (stereo in doubt; 15d), the IC50 in [6] was found to be 0.14 nM; in [7], 0.2 nM; in series [8], 0.83 nM; on Endothelin-1 receptor [9] it was 0.094 nM; at Endothelin-1 receptor [11], 0.07 nM. In the series on Rattus norvegicus, this molecule registered an AUC of 2200 ng·h/mL. Besides, in series [10], the maximum concentration (Cmax) is 400 ng/mL. Also, the figures for the half-life in [4] and in series [12] were 14 h and 9.6 h, respectively. In [5], this molecule gave a bioavailability of 25%.
`CC(C)C[C@@H]1NC(=O)[C@@H](c2cccs2)NC(=O)[C@H](CC(=O)O)NC(=O)[C@H](CC(=O)N2CCN(c3ccccc3)CC2)NC(=O)[C@@H](CC(=O)O)NC(=O)[C@@H](Cc2c[nH]c3ccccc23)NC1=O` (cyclo(D(Piperazinyl(4-Ph))D[dGly(2-thienyl)]L[dW][dD])): the Ratio in series [1] was found to be 540. For the same molecule, the values for the IC50 (on Endothelin-1 receptor [2]; in series [3]) were 0.24 nM and 130 nM, respectively. Besides, in series [4], the half-life was 0.5 h.
Consider `CCCCCCS(=O)(=O)N(CCC)CCN1C[C@H](c2ccc3c(c2)OCO3)[C@@H](C(=O)O)[C@@H]1c1ccc(OC)c(F)c1` (stereo in doubt; 15c), for which the concentration for half-maximal inhibition (IC50) in [6] is 0.48 nM; in [7], 0.34 nM; in series [8] it was 1.12 nM. Besides, the AUC in the series with Rattus norvegicus was determined as 2800 ng·h/mL. The peak concentration (Cmax) in series [10] was found to be 700 ng/mL. In addition, the half-life was 3.3 h in series [4] and 6.4 h in series [12]. The molecule also showed a bioavailability in series [5] of 40%.
In the case of `CCCCCS(=O)(=O)N(CCC)CCN1C[C@H](c2ccc3c(c2)OCO3)[C@@H](C(=O)O)[C@@H]1c1ccc(OC)c(F)c1` (stereo in doubt; 15b), the half-maximal inhibitory concentration (IC50) in series [6] is 0.28 nM; in series [7], 0.29 nM; in [8], 1.28 nM. This molecule also returned an AUC in the series with Rattus norvegicus of 11200 ng·h/mL. In series [10], the concentration peaked (Cmax) at 2400 ng/mL. For the same molecule, the half-life in series [4] is 5 h; in [12], 8.1 h. The molecule also yielded a bioavailability in series [5] of 54%.
One may read the Ki as the equilibrium dissociation constant of an inhibitor or competing ligand from its target. On to `CCCOc1ccc2c(c1)[C@@H](c1ccc(OC)cc1OCCO)[C@H](C(=O)O)[C@H]2c1ccc2c(c1)OCO2`, for which, in series [1], the Ratio was determined as 100. Further, the values for the Ki (at Endothelin-1 receptor [2]; in series [3]) were 1.1 nM and 110 nM, respectively. The molecule further gave a half-life in [4] of 2 h. For the same molecule, the bioavailability in [5] is 60%.
As for `CCCCS(=O)(=O)N(CCC)CCN1C[C@H](c2ccc3c(c2)OCO3)[C@@H](C(=O)O)[C@@H]1c1ccc(OC)c(F)c1` (stereo in doubt; 15a), the figures for the concentration for half-maximal inhibition (IC50) in series [6], in series [7] and in series [8] were 0.47 nM, 0.32 nM and 0.6 nM, respectively. Also, the AUC in series [13] amounted to 3700 ng·h/mL. Also, the peak concentration (Cmax) in [10] came to 1100 ng/mL. In addition, the half-life was 6.9 h in series [4] and 7.3 h in [12]. In addition, the bioavailability in [5] was found to be 31%.
For `CCCN(CCN1C[C@H](c2ccc3c(c2)OCO3)[C@@H](C(=O)O)[C@@H]1c1ccc(OC)c(F)c1)S(=O)(=O)CCCC(F)(F)F` (stereo in doubt; 15e), the concentration for half-maximal inhibition (IC50) was determined as 0.2 nM in [6], 0.32 nM in series [7] and 1.46 nM in [8]. In the series with Rattus norvegicus, this molecule showed an exposure (AUC) of 4300 ng·h/mL. The Cmax in series [10] was 1200 ng/mL. Also, the values for the half-life in series [4] and in [12] were 4.3 h and 8.9 h, respectively. Moreover, the bioavailability in series [5] was found to be 25%.
For `CCCOc1ccc2c(c1)[C@@H](c1ccc(OC)cc1OCC(=O)O)[C@H](C(=O)O)[C@H]2c1ccc2c(c1)OCO2` [SB-209670], the Ratio in series [1] was determined as 90. The inhibitory constant (Ki) was 0.2 nM at Endothelin-1 receptor [2] and 18 nM in series [3].
